Experimental data reported in ChEMBL document CHEMBL1165904, “Design, synthesis and 3D-QSAR of beta-carboline derivatives as potent antitumor agents” (Eur J Med Chem, 2010).

Experiments:
Assay type in all cases: functional, cell-based
HepG2 = experiment: Cytotoxicity against human HepG2 cells by MTT assay
In short: (§1)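 Tumour cells cultured in RPMI-1640 with 10% (v/v) fetal calf serum plus penicillin and streptomycin, at 37 °C, humidified 5% CO2. Compounds from DMSO stocks; final DMSO in medium 2% (v/v) or lower. Assay in 96-well microtitre cultures with MTT staining. IC50 taken as concentration causing 50% growth inhibition relative to untreated cells.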

HeLa = experiment: Cytotoxicity against human HeLa cells by MTT assay; in short: as §1
Bel-7402 = experiment: Cytotoxicity against human Bel7402 cells by MTT assay; in short: as §1
BGC-823 = experiment: Cytotoxicity against human BGC823 cells by MTT assay; in short: as §1
MCF7 = experiment: Cytotoxicity against human MCF7 cells by MTT assay; in short: as §1

| SMILES | IC50 (HepG2; read-out: IC50) [µM] | IC50 (HepG2; read-out: pIC50 (converted)) [µM] | IC50 (HeLa) [µM] | IC50 (Bel-7402) [µM] | IC50 (BGC-823) [µM] | IC50 (MCF7) [µM] |
| --- | --- | --- | --- | --- | --- | --- |
| CCCCn1c2ccccc2c2cc(C=O)nc(C)c21 | 143 | 145 | 169 | 123 | > 200 | 154 |
| c1ccc(CCC[n+]2ccc3c(c2)[nH]c2ccccc23)cc1 | 44.6 | 44.7 | 44.3 | 24.6 | 7.1 | 5.7 |
| Cc1nccc2c3ccc(OCc4c(F)c(F)c(F)c(F)c4F)cc3n(CCCc3ccccc3)c12 | 147 | 148 | 73.5 | 18.6 | 7.88 | 38.7 |
| CCCCn1c2ccccc2c2cc(C(=O)NCCN)ncc21 | 82.9 | 83.2 | 26.9 | 115 | 53.2 | 18.5 |
| CCOC(=O)c1cc2c([nH]c3ccccc32)c(-c2cc(OC)c(OC)c(OC)c2)n1 | 167 | 166 | > 200 | > 200 | > 200 | 123 |
| Cc1nc(C(=O)NCCN)cc2c3ccccc3n(Cc3ccccc3)c12 | 34.8 | 34.7 | 11 | 53.6 | 20.3 | 4.7 |
| O=C(NCCO)c1cc2c3ccccc3n(Cc3ccc(F)cc3)c2cn1 | > 200 |  | > 200 | > 200 | > 200 | > 200 |
| Cc1c2c(cc[n+]1Cc1ccccc1)c1ccc(OCc3ccccc3)cc1n2CC(C)C | 1.9 | 1.91 | 12.4 | 5 | 5.2 | 3.9 |
| CCCCCCCCOc1ccc2c3ccnc(C)c3n(CCCc3ccccc3)c2c1 | 105 | 105 | 69.6 | 21.8 | 17.4 | 45.9 |
| CCn1c2cc(O)ccc2c2ccnc(C)c21 | 134 | 135 | 70.3 | 165 | 160 | 106 |
| CCCC[n+]1ccc2c(c1)[nH]c1ccccc12 | 94 | 93.3 | 130 | 302 | 326 | 338 |
| OCc1cc2c3ccccc3n(Cc3ccc(F)cc3)c2cn1 | > 200 |  | > 200 | > 200 | > 200 | > 200 |
| CCCCn1c2cc(OC(C)C)ccc2c2ccnc(C)c21 | 30.2 | 30.2 | 21.2 | 26.8 | 19.1 | 19.5 |
| CCn1c2cc(OCc3c(F)c(F)c(F)c(F)c3F)ccc2c2cc[n+](Cc3ccccc3)c(C)c21 | 1.6 | 1.58 | 0.93 | 4 | 4.6 | 5.7 |
| Cc1nccc2c3ccc(OCc4ccccc4)cc3n(CCCc3ccccc3)c12 | 15.7 | 15.8 | 72.6 | 29.4 | 19.5 | 63.3 |
| CCCCCCCCCCOc1ccc2c3ccnc(C)c3n(CCCC)c2c1 | 127 | 126 | 106 | 18.8 | 28.4 | 62.7 |
| CCCCOc1ccc2c3ccnc(C)c3n(CCCC)c2c1 | 15.5 | 15.5 | 17.4 | 69.9 | 15.8 | 17.3 |
| CCOC(=O)c1cc2c3ccccc3n(Cc3ccc(F)cc3)c2cn1 | > 200 |  | > 200 | > 200 | > 200 | > 200 |
| CCCCn1c2ccccc2c2cc(C(=O)O)nc(-c3cc(OC)c(OC)c(OC)c3)c21 | 208 | 209 | 166 | 187 | 36.2 | 115 |
| O=C(NCCO)c1cc2c3ccccc3n(Cc3ccccc3)c2cn1 | > 200 |  | > 200 | > 200 | > 200 | > 200 |
| CCOc1ccc2c3ccnc(C)c3n(CC)c2c1 | 68.9 | 69.2 | 30.7 | 27.4 | 57.1 | 14.4 |
| NCCNC(=O)c1cc2c3ccccc3n(Cc3ccccc3)c2cn1 | 104 | 105 | 42.8 | 51.7 | 11.9 | 51.6 |
| CCCCn1c2ccccc2c2cc(C(=O)NCCN)nc(C)c21 | 21.9 | 21.9 | 13.3 | 56 | 17.3 | 7.5 |
